In the library only some 1.4% were active in any assay of this set; here they are far more common.
IDE cell inh: cellular human IDE inhibition; HEK cells, FAbetaB cleavage, fluorescence polarization; inhibition, % at 5.59 µM; actives 0.41% (n = 320,000); AID 434962;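 active = percent inhibition above the average of all tested compounds plus 3 SD, set per screening campaign, cut at about 16% in these data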;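 also: IDE supplied by intact live HEK cells; FP after avidin binding of uncleaved biotin substrate so inhibition keeps polarization high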
Target sequence (P14735 whole entry, looked up): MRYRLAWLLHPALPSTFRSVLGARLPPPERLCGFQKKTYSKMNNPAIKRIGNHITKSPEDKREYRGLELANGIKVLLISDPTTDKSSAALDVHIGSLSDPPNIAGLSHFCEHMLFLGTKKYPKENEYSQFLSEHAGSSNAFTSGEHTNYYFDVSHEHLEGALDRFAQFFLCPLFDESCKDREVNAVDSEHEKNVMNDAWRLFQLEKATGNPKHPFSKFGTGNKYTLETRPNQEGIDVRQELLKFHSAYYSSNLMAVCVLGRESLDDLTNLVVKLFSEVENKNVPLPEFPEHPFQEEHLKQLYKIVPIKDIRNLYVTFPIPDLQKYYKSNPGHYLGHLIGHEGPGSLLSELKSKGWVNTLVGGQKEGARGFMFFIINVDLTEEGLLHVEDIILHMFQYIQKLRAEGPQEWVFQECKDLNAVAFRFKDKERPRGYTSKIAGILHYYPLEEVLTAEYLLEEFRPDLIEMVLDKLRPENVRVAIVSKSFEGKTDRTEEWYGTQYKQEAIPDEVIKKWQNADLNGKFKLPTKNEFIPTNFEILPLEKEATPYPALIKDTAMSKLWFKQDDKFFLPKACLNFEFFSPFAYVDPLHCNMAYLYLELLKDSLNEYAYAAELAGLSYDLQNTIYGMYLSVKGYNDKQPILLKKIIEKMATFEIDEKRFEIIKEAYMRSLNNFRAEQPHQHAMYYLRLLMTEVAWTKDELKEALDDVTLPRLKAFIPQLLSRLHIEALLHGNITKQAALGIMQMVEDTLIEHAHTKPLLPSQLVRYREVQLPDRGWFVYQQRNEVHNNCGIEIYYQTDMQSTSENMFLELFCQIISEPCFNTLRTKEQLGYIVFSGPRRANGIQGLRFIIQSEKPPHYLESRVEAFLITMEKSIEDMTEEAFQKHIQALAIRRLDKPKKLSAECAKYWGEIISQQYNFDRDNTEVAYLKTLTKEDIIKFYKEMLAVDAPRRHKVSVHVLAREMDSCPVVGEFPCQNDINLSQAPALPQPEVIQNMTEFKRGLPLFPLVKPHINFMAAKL
IDE cell activ: boosts human insulin-degrading enzyme activity in HEK cells | FAbeta-B cleavage, fluorescence polarization; 0% vehicle, 100% cell-free pure enzyme wells | activation, % at 5.96 µM | actives 0.073% (n = 340,000);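 active = activation above the mean of all tested compounds plus 3 SD, set per screening campaign, cut at about 17% in these data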
Efflux pump mplx: blocks antifungal efflux pumps in multiplex yeast assay. AID 485275. inhibition, % at 10 µM. S. cerevisiae Candida pump triplex, Nile Red efflux. actives 0.44% (n = 330,000);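 active = plate passing quality check with inhibition over a set limit, or well fluorescence over plate mean plus 4 SD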;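 also: Nile Red retained in pooled yeast measured as flow cytometry median fluorescence; higher means more Nile Red kept so more efflux inhibition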
Tb MetRS inh: Trypanosoma brucei MetRS inhibition | inhibition, % at 11.9 µM | actives 0.4% (n = 360,000) | purified T. brucei MetRS, ATP depletion, Kinase-Glo luminescence;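 active = inhibition above a per-plate cutoff of the control wells' mean inhibition plus 3 SD, cut at about 5.5% in these data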
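Material: T. brucei methionyl-tRNA synthetase, purified; reagent: substrates ATP, L-methionine and bulk Escherichia coli tRNA; dosing: 11.9 µM single point; timing: 15 min plus 2 h at 25 °C; detection: luminescence of leftover ATP; evaluation: % inhibition; control set: DMSO-only wells as low control; replicates: singlicate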
Yeast superoxide: yeast age-related superoxide inhibition as caloric restriction mimetic; actives 0.18% (n = 330,000); AID 2690; S. cerevisiae aged cells, superoxide DHE fluorescence; hits give low values; superoxide response (% of plate mean), % at 10 µM;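 active = superoxide response under a set limit, about three screen SD below normal, cut at about 65% in these data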;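 also: yeast aged for seven days with compound at 30 °C before DHE staining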
HDAC3 inhib: blocks human histone deacetylase 3. AID 2718. recombinant HDAC3, fluorogenic peptide/trypsin coupled, fluorescence. inhibition, % at 8.3 µM. actives 0.15% (n = 320,000). O15379; in the data active = inhibition above about 26%, passing the limit was not always enough
TbMetRS confirm: Trypanosoma brucei MetRS inhibition confirmed | AID 624412 | T. brucei MetRS enzyme, luminescence (ATP depletion) | inhibition, % at 11.9 µM | shares compounds with Tb MetRS inh | actives 93% (n = 1,400); in the data active = inhibition above about 7%
Jurkat tox: counter-screen for T. brucei MetRS inhibitors: Jurkat cell cytotoxicity. inhibition, % at 8.3 µM. actives 12% (n = 1,400). shares compounds with Tb MetRS inh. Jurkat cells viability, ATP luminescence. AID 624413; in the data active = inhibition above about 15%
Tb MetRS inh FP: inhibits T. brucei methionyl tRNA synthetase in orthogonal FP test | shares compounds with Tb MetRS inh | purified T. brucei MetRS, fluorescence polarization | inhibition, % at 11.9 µM | actives 44% (n = 1,400) | AID 651607; in the data active = inhibition above about 17%
Hits are given with their value; i = inactive; nt = not tested or not shown.

SMILES	IDE cell inh	IDE cell activ	Efflux pump mplx	Tb MetRS inh	Yeast superoxide	HDAC3 inhib	TbMetRS confirm	Jurkat tox	Tb MetRS inh FP
Cc1ccccc1C(=O)N1CCN(c2ccc(NC(=O)c3ccc4c(c3)OCCO4)cc2)CC1	i	i	i	i	i	i	nt	nt	nt
CSc1nc(-c2ccc(Cl)cc2)nn1S(=O)(=O)c1ccccc1	i	i	i	i	i	i	nt	nt	nt
O=C(C[C@H]1C/C=C\CC[C@H](Cc2ccc(F)cc2)C(=O)O[C@H](c2ccccc2)CNC1=O)N[C@H](CO)Cc1ccccc1	i	i	i	i	i	i	nt	nt	nt
CCOc1cc(/C=C2\SC(=O)N=C2N)ccc1O	i	i	i	32.1	i	nt	43.7	i	18.9
Cc1ccc(NC(=O)Cn2c(C)cc(C)c(C#N)c2=O)c(Cl)c1	i	i	i	i	i	i	nt	nt	nt
O=C(CCNS(=O)(=O)c1ccc(Br)s1)Nc1ccc(Cl)cc1	i	i	i	78.1	i	i	85.1	i	69.0
O=C(Cn1cc([N+](=O)[O-])ccc1=O)NCc1ccc(Cl)cc1Cl	i	i	i	9.1	i	i	26	i	i
CCCc1nc2c(=O)n(C)c(=O)nc-2n(C)n1	nt	i	nt	17	nt	nt	20	73	i
COC(=O)c1cccc(NC(=O)Cn2nnc3ccccc32)c1	i	i	i	14.0	i	i	26.7	i	i
COc1ccc(CCNC(=O)c2coc(=O)c(Br)c2)cc1	i	nt	i	nt	i	i	nt	nt	nt
CCc1ccc(OCCOCC(O)CNC2CCCC2)cc1 (stereo unspecified)	i	i	i	i	i	i	nt	nt	nt
CCCCCCCCNc1ncnc2ccccc12	i	i	i	11	i	i	25	46	i
O=C(NC1CCS(=O)(=O)C1)c1cccnc1 (stereo unspecified)	i	nt	i	nt	i	i	nt	nt	nt
CN(CC(=O)Nc1ccc(Cl)c(C(F)(F)F)c1)C(=O)/C=C/c1ccco1	i	i	i	29.5	i	i	37.8	i	21.0
CN(C(=O)CSc1nnc(C2CC2)n1C1CC1)C1(C#N)CCCCC1	i	i	i	i	i	i	nt	nt	nt
Clc1ccc(CNc2ncnc3[nH]ncc23)cc1Cl	nt	i	nt	7.1	nt	nt	29	i	17
O=C(CSc1nnc2ccc(-c3ccc(Br)cc3)nn12)NCC1CCCO1 (stereo unspecified)	i	i	i	8.0	i	i	33	i	i
CCN(CC)S(=O)(=O)c1cccc(NC(=O)CN2C(=O)NC3(CCOc4ccccc43)C2=O)c1 (stereo unspecified)	nt	i	nt	i	nt	nt	nt	nt	nt
Oc1ccc(/C=N/Nc2ccnc3cc(Cl)ccc23)cc1O	i	i	i	5.6	i	i	13	77	26
Nc1ncnc2nc(Sc3ccc(Cl)cc3)[nH]c12	i	i	i	i	i	i	nt	nt	nt
COc1cccc(NC(=O)CN(C)C(=O)c2ccc(-n3cncn3)c([N+](=O)[O-])c2)c1	i	i	i	i	i	i	nt	nt	nt
O=C(NNC(=O)c1ccc(-n2cncn2)c([N+](=O)[O-])c1)c1cccc(Cl)c1	i	i	i	35.3	i	i	59.2	i	31.2
COc1ccc(OCC(O)CNC(=O)Nc2ccc(F)cc2)cc1 (stereo unspecified)	i	i	i	5.7	i	i	17.6	i	i
CCOC(=O)CN(C(=O)CSc1nnc2c(n1)[nH]c1ccc(F)cc12)c1ccccc1	i	i	i	6.3	i	i	17.0	i	i
CCc1ccccc1NC(=O)CNC(=O)c1ccc(-n2cncn2)c([N+](=O)[O-])c1	i	i	i	17.8	i	i	46.9	i	22.7
SMILES	IDE cell inh	IDE cell activ	Efflux pump mplx	Tb MetRS inh	Yeast superoxide	HDAC3 inhib	TbMetRS confirm	Jurkat tox	Tb MetRS inh FP
Cc1ccc(C(=O)/C=C/NNC(=O)c2ccccc2O)cc1	i	i	i	i	i	i	nt	nt	nt
Cc1c(Cl)cccc1N=C(N)N=C(N)N	i	i	i	i	i	i	nt	nt	nt
Cc1ccc(NC(=S)NNC(=O)c2ccc(N3CCOCC3)c([N+](=O)[O-])c2)cc1C	i	i	i	i	i	i	nt	nt	nt
CCn1nccc1NC(=O)c1csc([C@@H]2O[C@H](CO)[C@H](O)[C@H](O)[C@H]2O)n1	nt	nt	nt	i	nt	nt	nt	nt	nt
COc1ccccc1-c1cnc(C(O)c2cc(Cl)cc(Cl)c2)[nH]1 (stereo unspecified)	nt	nt	nt	67	nt	nt	88	i	69
COc1cc(Nc2ncnc(N)n2)cc(OC)c1OC	i	i	i	i	i	i	nt	nt	nt
O=C(CN1CCN(c2ccccc2F)CC1)c1c[nH]c2ccc(F)cc12	i	i	i	11	i	i	17	i	i
COc1cc(/C=C/C(=O)OCC(=O)c2c[nH]c3ccccc23)ccc1OC(F)F	i	i	i	6.3	i	i	13	i	36
CN(C)C(=O)c1ccccc1Sc1ccc(Cl)cc1Cl	i	i	i	6.0	i	i	16	i	i
COC(=O)c1cc(NC(=O)Cc2cccs2)cc(C(=O)OC)c1	i	i	i	i	i	i	nt	nt	nt
COc1cccc(C(NC(C)=O)c2nc(-c3ccoc3)cs2)c1 (stereo unspecified)	nt	nt	nt	i	nt	nt	nt	nt	nt
COc1cc(/C=C/C(=O)Nc2ccc(S(=O)(=O)Nc3onc(C)c3C)cc2)cc(OC)c1OC	nt	i	nt	i	nt	nt	nt	nt	nt
Cc1[nH]c2ccc(C(=O)N3CCN(c4ccccc4Cl)CC3)cc2c1C	i	i	i	i	i	i	nt	nt	nt
Cc1cc(-c2ccc(C(C)C)c(S(=O)(=O)N3CCN(c4ccccn4)CC3)c2)on1	i	i	i	8.0	i	i	12	51	i
CC1(C)NC(=O)N(CCCOc2ccc(Br)cc2Cl)C1=O	i	i	i	11	i	i	24	i	104
COC1=C/C(=C/c2c(N)n3nc(CC(=O)N4CCCCC4)sc3nc2=O)C=CC1=O	i	i	i	i	i	i	nt	nt	nt
CC(C)(CO)NC(=O)CCCOc1ccc(Cl)cc1Cl	i	i	i	10.9	i	i	13.2	i	i
COc1ccc(NC(=O)COc2cccc(-n3cnnn3)c2)cc1	i	i	i	10.0	i	i	20	i	i
CCOC(=O)/C(C#N)=C/c1ccc(N2CCN(C)CC2)cc1	i	i	i	i	i	i	nt	nt	nt
C#CCOCCOCCOCCNc1nc(N2CCN(C(=O)[C@H]([C@@H](C)CC)n3cc([C@@H](N)Cc4ccc(O)cc4)nn3)CC2)nc(N2CCN(C(=O)[C@H](Cc3ccc(O)cc3)n3cc([C@@H](N)C(C)CC)nn3)CC2)n1 (stereo partly specified)	i	i	i	i	i	i	nt	nt	nt
COC(=O)c1ccccc1NC(=O)c1ccccc1OC	i	i	i	i	i	i	nt	nt	nt
C(=N\Nc1nc2ccccc2[nH]1)/c1c[nH]c2ccccc12	i	i	i	11.9	i	i	25.8	i	47.4

Screening results: PubChem BioAssay, several laboratories
